Laboratory results from ChEMBL document CHEMBL5058577, “EUbOPEN Chemogenomics Library 2 (Multiplex)” (2022).
Non-standard residues stand in square brackets, D forms with d. Residues, ends and D or L forms follow the SMILES beside them.

Tested on: U2OS
Assay: Multiplex assay against U2OS
Assay type: toxicity, cell-based
Settings: human
How it was run: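 Live cells were stained at seeding with Hoechst33342, BioTracker Green Microtubule Cytoskeleton Dye, MitoTracker Red and Annexin V Alexa Fluor 680. Following compound addition, they were imaged on a CQ1 microscope at 37°C and 5% CO2 and gated by CellPathfinder machine learning into Hoechst high-intensity objects or normal cells, with normal cells split into healthy, pyknosed or fragmented nuclei and pyknosed cells into mitotic or apoptotic. Tubulin, mitochondrial-mass and membrane-permeability phenotypes are per cents of healthy-nucleus cells.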

[1] = 12 h, 1 µM, compound concentration 1 uM, replicate 1
[2] = 12 h, 1 µM, compound concentration 1 uM, replicate 2
[3] = 12 h, 10 µM, compound concentration 10 uM, replicate 1
[4] = 12 h, 10 µM, compound concentration 10 uM, replicate 2
[5] = 24 h, 1 µM, compound concentration 1 uM, replicate 1
[6] = 24 h, 1 µM, compound concentration 1 uM, replicate 2
[7] = 24 h, 10 µM, compound concentration 10 uM, replicate 1
[8] = 24 h, 10 µM, compound concentration 10 uM, replicate 2
[9] = 48 h, 1 µM, compound concentration 1 uM, replicate 1
[10] = 48 h, 1 µM, compound concentration 1 uM, replicate 2
[11] = 48 h, 10 µM, compound concentration 10 uM, replicate 1
[12] = 48 h, 10 µM, compound concentration 10 uM, replicate 2

CC(C)C[C@@H]1NC(=O)[C@@H](C(C)C)NC(=O)[C@@H]2CCCN2C(=O)[C@@H](CC(=O)O)NC(=O)[C@@H](Cc2c[nH]c3ccccc23)NC1=O [BQ-123] (cyclo(L[dW][dD]P[dV]))
Population Apoptotic (%) [1]: 77%
Population Fragmented Nuclei (%) [1]: 20%
Population Healthy Nuclei (%) [1]: 69%
Population Hoechst High Intensity Objects (%) [1]: 0%
Population Membrane Permeable-Phenotype (%) [1]: 1%
Population Mitochondria Different-Phenotype (%) [1]: 1%
Population Mitotic Cells (%) [1]: 22%
Population Normal (%) [1]: 99%
Population Pyknosed Nuclei (%) [1]: 9%
Population Tubulin-Different-Phenotype (%) [1]: 0%
Total Cell Count [1]: 228
Population Apoptotic (%) [2]: 83%
Population Fragmented Nuclei (%) [2]: 19%
Population Healthy Nuclei (%) [2]: 75%
Population Hoechst High Intensity Objects (%) [2]: 2%
Population Membrane Permeable-Phenotype (%) [2]: 2%
Population Mitochondria Different-Phenotype (%) [2]: 0%
Population Mitotic Cells (%) [2]: 16%
Population Normal (%) [2]: 97%
Population Pyknosed Nuclei (%) [2]: 5%
Population Tubulin-Different-Phenotype (%) [2]: 8%
Total Cell Count [2]: 118
Population Apoptotic (%) [3]: 78%
Population Fragmented Nuclei (%) [3]: 29%
Population Healthy Nuclei (%) [3]: 65%
Population Hoechst High Intensity Objects (%) [3]: 2%
Population Membrane Permeable-Phenotype (%) [3]: 8%
Population Mitochondria Different-Phenotype (%) [3]: 1%
Population Mitotic Cells (%) [3]: 21%
Population Normal (%) [3]: 97%
Population Pyknosed Nuclei (%) [3]: 4%
Population Tubulin-Different-Phenotype (%) [3]: 3%
Total Cell Count [3]: 294
Population Apoptotic (%) [4]: 75%
Population Fragmented Nuclei (%) [4]: 25%
Population Healthy Nuclei (%) [4]: 70%
Population Membrane Permeable-Phenotype (%) [4]: 7%
Population Mitochondria Different-Phenotype (%) [4]: 4%
Population Mitotic Cells (%) [4]: 25%
Population Tubulin-Different-Phenotype (%) [4]: 2%
Total Cell Count [4]: 99
Population Apoptotic (%) [5]: 69%
Population Fragmented Nuclei (%) [5]: 16%
Population Healthy Nuclei (%) [5]: 75%
Population Hoechst High Intensity Objects (%) [5]: 0%
Population Membrane Permeable-Phenotype (%) [5]: 2%
Population Mitochondria Different-Phenotype (%) [5]: 1%
Population Mitotic Cells (%) [5]: 30%
Population Normal (%) [5]: 99%
Population Pyknosed Nuclei (%) [5]: 8%
Population Tubulin-Different-Phenotype (%) [5]: 1%
Total Cell Count [5]: 279
Population Apoptotic (%) [6]: 85%
Population Fragmented Nuclei (%) [6]: 11%
Population Healthy Nuclei (%) [6]: 77%
Population Membrane Permeable-Phenotype (%) [6]: 6%
Population Mitochondria Different-Phenotype (%) [6]: 0%
Population Mitotic Cells (%) [6]: 14%
Population Pyknosed Nuclei (%) [6]: 10%
Population Tubulin-Different-Phenotype (%) [6]: 3%
Total Cell Count [6]: 137
Population Apoptotic (%) [7]: 92%
Population Fragmented Nuclei (%) [7]: 24%
Population Healthy Nuclei (%) [7]: 67%
Population Hoechst High Intensity Objects (%) [7]: 2%
Population Membrane Permeable-Phenotype (%) [7]: 8%
Population Mitochondria Different-Phenotype (%) [7]: 2%
Population Mitotic Cells (%) [7]: 8%
Population Normal (%) [7]: 97%
Population Pyknosed Nuclei (%) [7]: 7%
Population Tubulin-Different-Phenotype (%) [7]: 4%
Total Cell Count [7]: 338
Population Apoptotic (%) [8]: 100%
Population Healthy Nuclei (%) [8]: 74%
Population Hoechst High Intensity Objects (%) [8]: 0%
Population Membrane Permeable-Phenotype (%) [8]: 6%
Population Mitochondria Different-Phenotype (%) [8]: 8%
Population Mitotic Cells (%) [8]: 0%
Population Normal (%) [8]: 99%
Population Pyknosed Nuclei (%) [8]: 1%
Total Cell Count [8]: 113
Population Apoptotic (%) [9]: 77%
Population Fragmented Nuclei (%) [9]: 14%
Population Healthy Nuclei (%) [9]: 79%
Population Hoechst High Intensity Objects (%) [9]: 1%
Population Membrane Permeable-Phenotype (%) [9]: 3%
Population Mitochondria Different-Phenotype (%) [9]: 1%
Population Mitotic Cells (%) [9]: 22%
Population Normal (%) [9]: 98%
Population Pyknosed Nuclei (%) [9]: 5%
Population Tubulin-Different-Phenotype (%) [9]: 3%
Total Cell Count [9]: 407
Population Apoptotic (%) [10]: 100%
Population Fragmented Nuclei (%) [10]: 18%
Population Healthy Nuclei (%) [10]: 70%
Population Mitochondria Different-Phenotype (%) [10]: 3%
Population Mitotic Cells (%) [10]: 0%
Population Pyknosed Nuclei (%) [10]: 10%
Population Tubulin-Different-Phenotype (%) [10]: 2%
Total Cell Count [10]: 226
Population Apoptotic (%) [11]: 94%
Population Fragmented Nuclei (%) [11]: 19%
Population Healthy Nuclei (%) [11]: 70%
Population Hoechst High Intensity Objects (%) [11]: 1%
Population Membrane Permeable-Phenotype (%) [11]: 5%
Population Mitochondria Different-Phenotype (%) [11]: 2%
Population Mitotic Cells (%) [11]: 5%
Population Normal (%) [11]: 98%
Population Pyknosed Nuclei (%) [11]: 9%
Population Tubulin-Different-Phenotype (%) [11]: 3%
Total Cell Count [11]: 435
Population Apoptotic (%) [12]: 81%
Population Fragmented Nuclei (%) [12]: 20%
Population Healthy Nuclei (%) [12]: 66%
Population Mitochondria Different-Phenotype (%) [12]: 6%
Population Mitotic Cells (%) [12]: 18%
Population Pyknosed Nuclei (%) [12]: 12%
Population Tubulin-Different-Phenotype (%) [12]: 2%
Total Cell Count [12]: 131
